≈ marks a conversion by molar mass, not a printed value. Calls of active or inactive are those of the source. No cut-off for these calls is given here.
Key:
Candida albicans [1] = test: Antifungal activity against Candida albicans after 72 hrs by broth microdilution method; assay type: functional
[2] = Inhibition of Candida albicans acetohydroxyacid synthase catalytic domain expressed in Escherichia coli by colorimetric method
In short: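 Catalytic subunit, His6-tagged, expressed in E. coli Rosetta and purified on Ni affinity resin with FAD present. Single-point colorimetric assay in 250 mM potassium phosphate pH 6.4 with 50 mM pyruvate, 10 mM MgCl2, 1 mM ThDP and 10 μM FAD, 30 °C for 30 min. Acid decarboxylation to acetoin, creatine/α-naphthol colour read at A525. Duplicates at 10–12 inhibitor levels, Ki from nonlinear fit, tight-binding equation where needed.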

[3] = Toxicity in po dosed rat; assay type: organism-based; conditions: in vivo
Saccharomyces cerevisiae = test: Antifungal activity against Saccharomyces cerevisiae after 72 hrs by broth microdilution assay; assay type: functional
In short: (§1)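 Broth microdilution in YNB supplemented with 0.5% glucose and 100 mM ammonium sulfate, with compounds serially diluted from DMSO solutions. Inoculum came from single colonies of 48 h plates suspended in water, adjusted by 530 nm turbidity to 1 × 10^6 to 5 × 10^6 CFU/mL, then diluted to about 10^4 CFU/mL. Incubated at 35 °C with visual readings at 24, 48 and 72 h. MIC50/90 is the concentration giving 50%/90% growth inhibition; MIC50 is the mean of three measurements.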

Candida albicans [4] = test: Antifungal activity against Candida albicans after 72 hrs by disk diffusion method; assay type: functional
In short: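 Screened by disk diffusion: 10 μL of compound in DMSO applied to a disk on plates inoculated with yeast. Plates were incubated at 35 °C, and inhibition-zone diameters were measured at 24, 48 and 72 h against a DMSO control disk.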

[5] = Toxicity in id dosed rabbit; assay type: organism-based, Oryctolagus cuniculus; conditions: in vivo
Candida albicans [6] = test: Antifungal activity against Candida albicans after 24 hrs by broth microdilution assay; assay type: functional; in short: as §1

SMILES: COc1cc(I)nc(NC(=O)NS(=O)(=O)c2ccccc2C(=O)OCCCl)n1
- MIC50 (Candida albicans [1]): 4 µM (≈ 2.16 µg/mL)
- MIC90 (Candida albicans [1]): 12.7 µM (≈ 6.87 µg/mL)
- Ki ([2]; read-out: Ki): 13.3 nM

SMILES: CCOC(=O)c1ccccc1S(=O)(=O)NC(=O)Nc1nc(Cl)cc(OC)n1 [CHLORIMURON ETHYL]
- LD50 [3]: > 4000 mg/kg
- MIC50 (Candida albicans [1]): 2 µM (≈ 0.83 µg/mL)
- MIC50 (Saccharomyces cerevisiae): 19.5 µM (≈ 8.09 µg/mL)
- diameter of the inhibition zone (DIZ) (Candida albicans [4]): 25 mm
- LD50 [5]: > 2000 mg/kg
- Ki ([2]; read-out: Ki): 7 nM

SMILES: COc1cc(Cl)nc(NC(=O)NS(=O)(=O)c2ccccc2C(=O)OCCO[Si](C)(C)C(C)(C)C)n1
- MIC50 (Candida albicans [1]): > 25 µM
- MIC90 (Candida albicans [1]): > 25 µM
- Ki [2]: Not Active

SMILES: COc1cc(Br)nc(NC(=O)NS(=O)(=O)c2ccccc2C(=O)OCCCl)n1
- MIC50 (Candida albicans [1]): 15 µM (≈ 7.41 µg/mL)
- MIC90 (Candida albicans [1]): > 25 µM

SMILES: CCOc1ccccc1OS(=O)(=O)NC(=O)Nc1nc(OC)cc(OC)n1 [ETHOXYSULFURON]
- MIC50 (Candida albicans [1]): 2 µM (≈ 0.797 µg/mL)
- MIC50 (Saccharomyces cerevisiae): 13 µM (≈ 5.18 µg/mL)
- diameter of the inhibition zone (DIZ) (Candida albicans [4]): 30 mm
- Ki ([2]; read-out: Ki): 20 nM

SMILES: COC(=O)c1ccccc1S(=O)(=O)NC(=O)Nc1nc(Cl)cc(OC)n1
- MIC50 (Candida albicans [1]): 3 µM (≈ 1.2 µg/mL)
- MIC90 (Candida albicans [1]): 6.25 µM (≈ 2.51 µg/mL)
- Ki ([2]; read-out: Ki): 7.1 nM

SMILES: OC(Cn1cncn1)(Cn1cncn1)c1ccc(F)cc1F [FLUCONAZOLE]
- MIC50 (Candida albicans [6]): 0.93 µg/mL (≈ 3.04 µM)

SMILES: COc1cc(Cl)nc(NC(=O)NS(=O)(=O)c2ccccc2C(=O)OCCBr)n1
- MIC50 (Candida albicans [1]): > 25 µM
- MIC90 (Candida albicans [1]): > 25 µM
- Ki ([2]; read-out: Ki): 257 nM

SMILES: CCOC(=O)c1cnn(C)c1S(=O)(=O)NC(=O)Nc1nc(OC)cc(OC)n1 [PYRAZOSULFURON ETHYL]
- MIC50 (Candida albicans [1]): 62 µM (≈ 25.7 µg/mL)
- MIC50 (Saccharomyces cerevisiae): 41.7 µM (≈ 17.3 µg/mL)
- Ki ([2]; read-out: Ki): 66 nM

SMILES: CCOc1nc(NC)nc(NC(=O)NS(=O)(=O)c2ccccc2C(=O)OC)n1 [ETHAMETSULFURON METHYL]
- MIC50 (Candida albicans [1]): inactive
- MIC50 (Saccharomyces cerevisiae): inactive
- Ki ([2]; read-out: Ki): 656 nM

SMILES: COc1cc(I)nc(NC(=O)NS(=O)(=O)c2ccccc2C(=O)OCCI)n1
- MIC50 (Candida albicans [1]): 12 µM (≈ 7.59 µg/mL)
- MIC90 (Candida albicans [1]): 25 µM (≈ 15.8 µg/mL)
- Ki ([2]; read-out: Ki): 93 nM

SMILES: COc1cc(Br)nc(NC(=O)NS(=O)(=O)c2ccccc2C(=O)OCCI)n1
- MIC50 (Candida albicans [1]): > 25 µM
- MIC90 (Candida albicans [1]): > 25 µM
- Ki ([2]; read-out: Ki): 270 nM

SMILES: COC(=O)c1ccccc1S(=O)(=O)NC(=O)Nc1nc(I)cc(OC)n1
- MIC50 (Candida albicans [1]): 1 µM (≈ 0.492 µg/mL)
- MIC90 (Candida albicans [1]): 3.13 µM (≈ 1.54 µg/mL)
- Ki ([2]; read-out: Ki): 3.9 nM

SMILES: COc1cc(I)nc(NC(=O)NS(=O)(=O)c2ccccc2C(=O)OCCO)n1
- MIC50 (Candida albicans [1]): > 25 µM
- MIC90 (Candida albicans [1]): > 25 µM
- Ki ([2]; read-out: Ki): 15 nM

SMILES: COc1nc(C)nc(NC(=O)NS(=O)(=O)c2ccccc2Cl)n1 [CHLORSULFURON]
- MIC50 (Candida albicans [1]): 156 µM (≈ 55.8 µg/mL)
- MIC50 (Saccharomyces cerevisiae): 117 µM (≈ 41.9 µg/mL)
- Ki ([2]; read-out: Ki): 434 nM

SMILES: COC(=O)c1ccccc1S(=O)(=O)NC(=O)Nc1nc(C)cc(C)n1 [SULFOMETURON METHYL]
- MIC50 (Candida albicans [1]): inactive
- MIC50 (Saccharomyces cerevisiae): 19.5 µM (≈ 7.11 µg/mL)
- Ki ([2]; read-out: Ki): 634 nM

SMILES: COc1cc(Cl)nc(NC(=O)NS(=O)(=O)c2ccccc2C(=O)OCCO)n1
- MIC50 (Candida albicans [1]): > 25 µM
- MIC90 (Candida albicans [1]): > 25 µM
- Ki ([2]; read-out: Ki): 65 nM

SMILES: COC(=O)c1ccccc1CS(=O)(=O)NC(=O)Nc1nc(OC)cc(OC)n1 [BENSULFURON METHYL]
- MIC50 (Candida albicans [1]): 62 µM (≈ 25.4 µg/mL)
- MIC50 (Saccharomyces cerevisiae): 20.8 µM (≈ 8.54 µg/mL)
- Ki ([2]; read-out: Ki): 31 nM

SMILES: COc1cc(Br)nc(NC(=O)NS(=O)(=O)c2ccccc2C(=O)OCCO[Si](C)(C)C(C)(C)C)n1
- MIC50 (Candida albicans [1]): > 25 µM
- MIC90 (Candida albicans [1]): > 25 µM
- Ki ([2]; read-out: Ki): 49.8 nM

SMILES: COC(=O)c1ccccc1S(=O)(=O)NC(=O)Nc1nc(Br)cc(OC)n1
- MIC50 (Candida albicans [1]): 1 µM (≈ 0.445 µg/mL)
- MIC90 (Candida albicans [1]): 6.25 µM (≈ 2.78 µg/mL)
- Ki ([2]; read-out: Ki): 3.8 nM

SMILES: COc1cc(I)nc(NC(=O)NS(=O)(=O)c2ccccc2C(=O)OCCO[Si](C)(C)C(C)(C)C)n1
- MIC50 (Candida albicans [1]): > 25 µM
- MIC90 (Candida albicans [1]): > 25 µM
- Ki ([2]; read-out: Ki): 13 nM

SMILES: COc1cc(Cl)nc(NC(=O)NS(=O)(=O)c2ccccc2C(=O)OCCI)n1
- MIC50 (Candida albicans [1]): > 25 µM
- MIC90 (Candida albicans [1]): > 25 µM
- Ki ([2]; read-out: Ki): 1200 nM

SMILES: CCOC(=O)c1ccccc1S(=O)(=O)NC(=O)Nc1nc(Br)cc(OC)n1
- MIC50 (Candida albicans [1]): 0.7 µM (≈ 0.321 µg/mL)
- MIC90 (Candida albicans [1]): 1.56 µM (≈ 0.716 µg/mL)
- Ki ([2]; read-out: Ki): 4.1 nM

SMILES: CCOC(=O)c1ccccc1S(=O)(=O)NC(=O)Nc1nc(I)cc(OC)n1
- MIC50 (Candida albicans [1]): 0.6 µM (≈ 0.304 µg/mL)
- MIC90 (Candida albicans [1]): 1.56 µM (≈ 0.79 µg/mL)
- diameter of the inhibition zone (DIZ) (Candida albicans [4]): 35 mm
- Ki ([2]; read-out: Ki): 3.8 nM

SMILES: COc1cc(Br)nc(NC(=O)NS(=O)(=O)c2ccccc2C(=O)OCCO)n1
- MIC50 (Candida albicans [1]): > 25 µM
- MIC90 (Candida albicans [1]): > 25 µM
- Ki ([2]; read-out: Ki): 27 nM

SMILES: COc1cc(Br)nc(NC(=O)NS(=O)(=O)c2ccccc2C(=O)OCCBr)n1
- MIC50 (Candida albicans [1]): > 25 µM
- MIC90 (Candida albicans [1]): > 25 µM
- Ki ([2]; read-out: Ki): 65 nM

SMILES: COc1cc(I)nc(NC(=O)NS(=O)(=O)c2ccccc2C(=O)OCCBr)n1
- MIC50 (Candida albicans [1]): 12 µM (≈ 7.02 µg/mL)
- MIC90 (Candida albicans [1]): > 25 µM
- Ki ([2]; read-out: Ki): 26 nM

SMILES: COc1cc(Cl)nc(NC(=O)NS(=O)(=O)c2ccccc2C(=O)OCCCl)n1
- MIC50 (Candida albicans [1]): 15 µM (≈ 6.74 µg/mL)
- MIC90 (Candida albicans [1]): > 25 µM
- Ki ([2]; read-out: Ki): 62 nM

SMILES: COC(=O)c1ccccc1S(=O)(=O)NC(=O)N(C)c1nc(C)nc(OC)n1 [TRIBENURON METHYL]
- MIC50 (Candida albicans [1]): inactive
- MIC50 (Saccharomyces cerevisiae): inactive
- Ki ([2]; read-out: Ki): 1640 nM

Source: ChEMBL document CHEMBL2311498, “Sulfonylureas have antifungal activity and are potent inhibitors of Candida albicans acetohydroxyacid synthase” (J Med Chem, 2013)
